Test results: ChEMBL document CHEMBL3817782, “Synthesis, Structural Elucidation, and Biological Evaluation of NSC12, an Orally Available Fibroblast Growth Factor (FGF) Ligand Trap for the Treatment of FGF-Dependent Lung Tumors” (J Med Chem, 2016)
In brackets after ≈: the same amount, converted by molar mass. Activity calls are given as the source filed them. No cut-off for these calls is given here.

Tests used:
[1] = target: T1, Fibroblast growth factor 2 (Homo sapiens, UniProt P09038); assay: Binding affinity to human recombinant FGF2 at 8 to 150 uM treated for 4 mins measured after 10 mins by surface plasmon resonance spectroscopic analysis
How it was run: (§1)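 Human recombinant FGF2 (20 μg/mL in 10 mM sodium acetate, pH 6.0) coupled to an EDC/NHS-activated CM5 chip, with an ethanolamine-blocked dextran reference cell. Compounds injected at 8–150 μM for 4 min (30 μL/min), then 10 min dissociation. Apparent Kd taken from dose-dependent binding. Samples in PBS with 3% DMSO.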

[2] = Kinetic solubility in 3% DMSO solution in PBS up to 30 uM stirred for 5 mins by HPLC-MS/MS analysis; type: physicochemical; details: buffer
How it was run: (§2)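 Fresh DMSO stocks diluted into PBS to nominal 100, 44, 29, 16 and 8.9 μM, 3% DMSO final. Stirred 5 min (250 rpm, rt), centrifuged to remove undissolved material. Supernatant diluted 1:100 in MeCN containing internal standard (100 nM) and quantified by HPLC–ESI-MS/MS.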

[3] = target: T1, Fibroblast growth factor 2; assay: Inhibition of human recombinant FGF2 assessed as reduction in HSPG/FGF2/[…] interaction by measuring FGF2 mediated […]-CHO-flg-1A-luc cell to CHO-K1 cell adhesion at 100 uM incubated for 2 hrs by luciferase assay; type: cell-based
How it was run: (§3)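 Wild-type CHO-K1 monolayers fixed in 3% glutaraldehyde for 2 h at 4 °C, quenched with 0.1 M glycine. A745-CHO-flg-1A-luc cells (50 000 cells/cm²) added in serum-free medium plus 10 mM EDTA, with or without 30 ng/mL FGF2, plus increasing compound concentrations in 3% DMSO. Incubated 2 h at 37 °C. Unattached cells washed off; bound-cell luciferase measured. Triplicates.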

[4] = target: T1, Fibroblast growth factor 2; assay: Inhibition of human recombinant FGF2 assessed as suppression of FGFR1 phosphorylation in mouse LLC cells at 100 uM incubated for 20 mins by Western blot analysis; type: cell-based
How it was run: (§4)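 LLC cells stimulated with FGF2 (30 ng/mL) with or without compound in medium plus 3% DMSO for 20 min. Cells lysed in RIPA buffer with 1% Triton X-100, 0.2% Brij and 1 mM orthovanadate. Immunoblotted with anti-phospho-FGFR1, with β-actin as loading control.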

[5] = test system: Lewis lung carcinoma; assay: Antiproliferative activity against mouse LLC cells at 0.3 to 10 uM incubated for 48 hrs by PI-staining based flow cytometry; type: functional, cell-based
How it was run: (§5)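 LLC cells kept in DMEM plus 10% heat-inactivated FBS and cultured 48 h with compound in medium plus 1% DMSO final. PI-negative viable cells counted by flow cytometry to give absolute counts.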

[6] = test system: NCI-H520; assay: Antiproliferative activity against human NCI-H520 cells at 0.3 to 10 uM incubated for 72 hrs by PI-staining based flow cytometry; type: functional, cell-based
How it was run: (§6)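 H520 cells kept in RPMI plus 10% FBS and cultured 72 h with compound in medium plus 1% DMSO final. Viable PI-negative cells counted by flow cytometry, with absolute counts from the analyzer's counting function.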

[7] = Kinetic solubility in DMEM buffer/1% DMSO assessed as recovered drug level at 10 uM after 4 hrs by HPLC-MS/MS analysis; type: physicochemical; details: DMEM buffer with 1% DMSO; read-out: Drug recovery
How it was run: (§7)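 Fresh DMSO stocks added 1:100 to DMEM plus 0.4% FBS, giving nominal 10, 6 or 3 μM and 1% DMSO final. Stirred 4 h (250 rpm, rt), centrifuged, supernatant diluted 1:100 in MeCN with internal standard. Quantified by HPLC–MS/MS.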

[8] = Dissociation constant, pKa of the compound in methanol-water mixture at 25 +/- 1 degC by potentiometric pH-metric method; type: physicochemical
How it was run: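 Potentiometric pH-metric titration in methanol–water mixtures from 40 to 10%. Aqueous pKa extrapolated. Titration curves fitted by nonlinear multiparametric analysis.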

[9] = Kinetic solubility in DMEM buffer at 10 uM after 4 hrs in presence of EDTA by HPLC-MS/MS analysis; type: physicochemical; details: DMEM buffer with EDTA; read-out: Kinetic_solubility
How it was run: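 10 μM (nominal) in DMEM plus 0.4% FBS with 2 mM EDTA and 1% DMSO final. Stirred 4 h (250 rpm, rt), then centrifuged. Supernatant diluted 1:100 in MeCN with internal standard and measured by HPLC–MS/MS. Mean of recovered concentration reported with ±.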

[10] = Kinetic solubility in DMEM buffer/1% DMSO assessed as recovered drug level at 6 uM after 4 hrs by HPLC-MS/MS analysis; type: physicochemical; details: DMEM buffer with 1% DMSO; read-out: Drug recovery; how it was run: as §7
[11] = Kinetic solubility in DMEM buffer/1% DMSO assessed as recovered drug level at 3 uM after 4 hrs by HPLC-MS/MS analysis; type: physicochemical; details: DMEM buffer with 1% DMSO; read-out: Drug recovery; how it was run: as §7
[12] = test system: Lewis lung carcinoma; assay: Antitumor activity against mouse LLC cells xenografted in C57BL/6 mouse assessed as tumor growth inhibition at 7.5 mg/kg administered as oral gavage for 7 days daily relative to vehicle-treated control; type: functional, organism-based
How it was run: (§8)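 Eight-week-old C57BL/6 mice given 5 × 10^5 LLC cells sc in the dorsolateral flank in PBS. Dosing started once tumors were palpable: 7.5 mg/kg or vehicle daily by gavage in DMSO/H2O (1:1). Tumors measured in two dimensions, volume taken as (D × d²)/2. At the end, tumors harvested, weighed and photographed. Body weight and clinical signs followed throughout.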

[13] = test system: Mus musculus; assay: Toxicity in C57BL/6 mouse xenografted with mouse LLC cells assessed as effect on body weight at 7.5 mg/kg administered as oral gavage for 7 days daily; type: organism-based; details: in vivo, 168 h; how it was run: as §8
[14] = test system: Mus musculus; assay: Toxicity in C57BL/6 mouse xenografted with mouse LLC cells assessed as effect on clinical parameters at 7.5 mg/kg administered as oral gavage for 7 days daily; type: organism-based; details: in vivo, 168 h; how it was run: as §8
[15] = Plasma concentration in C57BL/6 mouse at 7.5 mg/kg administered as single dose measured after 30 mins; type: ADME, organism-based
How it was run: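 Eight-week-old mice given 7.5 mg/kg orally, with blood drawn 30 min, 2 h and 8 h later. Plasma proteins precipitated with acetonitrile containing internal standard (1:2). Analyte quantified by HPLC–ESI-MS/MS against calibration curves in spiked blank mouse plasma (linear 1–500 nM, LOQ 1 nM). Extraction recovery 90–95%.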

[16] = Kinetic solubility in 3% DMSO solution in PBS at 44 to 100 uM stirred for 5 mins by HPLC-MS/MS analysis; type: physicochemical; details: buffer; how it was run: as §2
[17] = target: T1, Fibroblast growth factor 2; assay: Binding affinity to human recombinant FGF2 treated for 4 mins measured after 10 mins by surface plasmon resonance spectroscopic analysis; how it was run: as §1
[18] = target: T1, Fibroblast growth factor 2; assay: Inhibition of human recombinant FGF2 assessed as reduction in HSPG/FGF2/[…] interaction by measuring FGF2 mediated […]-CHO-flg-1A-luc cell to CHO-K1 cell adhesion incubated for 2 hrs by luciferase assay; type: cell-based; how it was run: as §3
[19] = target: T1, Fibroblast growth factor 2; assay: Inhibition of human recombinant FGF2 assessed as suppression of FGF2-stimulated FGFR1 phosphorylation in mouse LLC cells at 25 uM incubated for 20 mins by Western blot analysis; type: cell-based; how it was run: as §4
[20] = Antiproliferative activity against mouse LLC cells incubated for 48 hrs by PI-staining based flow cytometry; type: functional, cell-based; details: Lewis lung carcinoma; how it was run: as §5
[21] = test system: NCI-H520; assay: Antiproliferative activity against human NCI-H520 cells incubated for 72 hrs by PI-staining based flow cytometry; type: functional, cell-based; details: NCI-H520, 72 h; how it was run: as §6
[22] = test system: Lewis lung carcinoma; assay: Antiangiogenic activity against mouse LLC cells xenografted in C57BL/6 mouse assessed as pale appearance at 7.5 mg/kg administered as oral gavage for 7 days daily; type: functional, organism-based; how it was run: as §8

T1 sequence (P09038 143-288 limits assumed): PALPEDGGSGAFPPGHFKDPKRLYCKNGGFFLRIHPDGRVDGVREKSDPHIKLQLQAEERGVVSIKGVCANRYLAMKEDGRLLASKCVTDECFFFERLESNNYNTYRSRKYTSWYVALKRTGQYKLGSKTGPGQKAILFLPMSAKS

Kinetic_solubility [2] | solubility kinetic at 4 h, 10 µM [7] [µM] | pKa [8] | concentration at 0.5 h [15] [µM] | IC50 [18] [µM] | IC50 [21] [µM] | SMILES | TGI [12] | Activity [13] | Activity [14] | IC50 [20] [µM] | Activity [22] | also measured
Insoluble | 2.1 (≈ 1.02 µg/mL) | 9.08 | 0.128 |  |  | C[C@]12CC[C@H]3[C@@H](CC=C4C[C@@H](O)CC[C@@]43C)[C@@H]1CC[C@@H]2[C@H](O)CC(O)(C(F)(F)F)C(F)(F)F | inactive | Non-toxic | Non-toxic |  |  | Activity [1]: inactive; inhibition [3]: inactive; inhibition [4]: inactive; Activity [5]: inactive; Activity [6]: inactive; solubility kinetic at 4 h, 10 µM [9]: 1.73 µM; solubility kinetic at 4 h, 6 µM [10]: 1.7 µM (≈ 0.824 µg/mL); solubility kinetic at 4 h, 3 µM [11]: 1.4 µM (≈ 0.678 µg/mL)
soluble | 10.7 (≈ 5.18 µg/mL) | 9.04 | 0.316 | 10 | 4.1 | C[C@]12CC[C@H]3[C@@H](CC=C4C[C@@H](O)CC[C@@]43C)[C@@H]1CC[C@@H]2[C@@H](O)CC(O)(C(F)(F)F)C(F)(F)F | Active | Non-toxic | Non-toxic | 2 | Active | Kinetic_solubility [16]: Insoluble; Activity [17]: Dose-dependent effect; Kd [17]: 40 µM; inhibition [19]: Active
 |  |  |  | 10 | 4.1 | C[C@]12CC[C@H]3[C@@H](CC=C4C[C@@H](O)CC[C@@]43C)[C@@H]1CC[C@@H]2C(O)CC(O)(C(F)(F)F)C(F)(F)F (some centres undefined) |  |  |  | 2 | Active | 
